In ChEMBL document CHEMBL3769399, “Synthesis and cytotoxic activities of some pyrazoline derivatives bearing phenyl pyridazine core as new apoptosis inducers” (Eur J Med Chem, 2016):

Legend:
A549 [1] = assay: Antiproliferative activity against human A549 cells assessed as cell viability after 24 hrs by MTT assay; format: functional, cell-based; conditions: A549, 24 h
How it was run: (§1)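 Monolayers in DMEM (A549) or RPMI (MCF-7) with 10% fetal calf serum, penicillin and streptomycin at 37 °C and 5% CO2. Seeded overnight at 10^3 cells/well, then dosed at 0–100 from a serum-free stock in 1% DMSO diluted in complete medium. After 24 h, viability was read by WST-1 premix at 450 nm and blank-corrected against untreated cells. IC50 given as mean with standard error.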

HepG2 [2] = assay: Antiproliferative activity against human HepG2 cells assessed as cell viability after 24 hrs by MTT assay; format: functional, cell-based; conditions: HepG2, 24 h
How it was run: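 HepG2 grown as monolayer in DMEM plus 10% fetal calf serum and penicillin/streptomycin at 37 °C, 5% CO2. Plated overnight at 10^3 cells/well and exposed 24 h to five levels (0–100) diluted in complete medium from a 1% DMSO stock. WST-1 absorbance at 450 nm gave blank-corrected % viability versus untreated control, from which IC50 was derived.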

MCF7 [3] = assay: Antiproliferative activity against human MCF7 cells assessed as cell viability after 24 hrs by MTT assay; format: functional, cell-based; conditions: MCF7, 24 h; how it was run: as §1
[4] = Antiproliferative activity against human Caco2 cells assessed as cell viability after 24 hrs by MTT assay; format: functional, cell-based; conditions: Caco-2, 24 h
How it was run: (§2)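 CaCo-2 kept in RPMI with 10% fetal calf serum and antibiotics at 37 °C, 5% CO2. Cells were seeded at 10^3 per well overnight, then treated 24 h at 0, 5, 10, 50 and 100, diluted from a stock containing 1% DMSO. Viability came from WST-1 read at 450 nm, blank-subtracted and normalised to untreated cells.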

MCF7 [5] = assay: Induction of apoptosis in human MCF7 cells at 10 uM by annexin V-FITC/ethidium homodimer III staining-based flow cytometry relative to control; format: functional
How it was run: (§3)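 Treated cells at 2–3×10^5/mL were resuspended in 1X binding buffer and stained with FITC-Annexin V (apoptosis) plus Ethidium Homodimer III (necrosis) for 15 min at room temperature in the dark. Buffer was added and FACS was read within 1 h. Percent induction is the compound's apoptotic or necrotic fraction minus that of untreated negative control.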

[6] = Cytotoxicity against HEK293 cells assessed as cell viability at 300 uM after 24 hrs by MTT assay; format: cell-based; conditions: human, read-out: Activity
How it was run: (§4)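 Human embryonic kidney 293 cells, as normal-cell counterpart, treated at four levels (10, 100, 200, 300). Percentage of viable cells reported with SE at each level, and IC50 estimated.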

[7] = Cytotoxicity against HEK293 cells assessed as cell viability at 200 uM after 24 hrs by MTT assay; format: cell-based; conditions: human, read-out: Activity; how it was run: as §4
HEK293 = assay: Cytotoxicity against HEK293 cells assessed as cell viability after 24 hrs by MTT assay; format: cell-based; conditions: Homo sapiens, HEK293, 24 h; how it was run: as §4
MCF7 [8] = assay: Induction of necrosis in human MCF7 cells at 10 uM by annexin V-FITC/ethidium homodimer III staining-based flow cytometry relative to control; format: functional; how it was run: as §3
[9] = Cytotoxicity against HEK293 cells assessed as cell viability at 10 uM after 24 hrs by MTT assay; format: cell-based; conditions: human, read-out: Activity; how it was run: as §4
[10] = Cytotoxicity against HEK293 cells assessed as cell viability at 100 uM after 24 hrs by MTT assay; format: cell-based; conditions: human, read-out: Activity; how it was run: as §4
[11] = Antiproliferative activity against human Caco2 cells assessed as cell viability at 10 uM after 24 hrs by MTT assay; format: functional; conditions: Caco-2, 24 h, read-out: Activity; how it was run: as §2
HepG2 [12] = assay: Induction of apoptosis in human HepG2 cells at 10 uM by annexin V-FITC/ethidium homodimer III staining-based flow cytometry relative to control; format: functional; how it was run: as §3
HepG2 [13] = assay: Induction of necrosis in human HepG2 cells at 10 uM by annexin V-FITC/ethidium homodimer III staining-based flow cytometry relative to control; format: functional; how it was run: as §3
A549 [14] = assay: Induction of necrosis in human A549 cells at 10 uM by annexin V-FITC/ethidium homodimer III staining-based flow cytometry relative to control; format: functional; how it was run: as §3
A549 [15] = assay: Induction of apoptosis in human A549 cells at 10 uM by annexin V-FITC/ethidium homodimer III staining-based flow cytometry relative to control; format: functional; how it was run: as §3
MCF7 [16] = assay: Induction of apoptosis in human MCF7 cells assessed as increase in caspase 3 activation at IC50 using Ac-Asp-Glu-Val-Asp-pNA as substrate after 24 hrs by colorimetric assay relative to control; format: functional
How it was run: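 MCF-7 cells were grown in RPMI with 10% fetal calf serum, penicillin and streptomycin at 37 °C under 5% CO2, then seeded at 5 × 10^5 cells/well and treated for 24 h. After the medium was removed, cells were lysed with lysis buffer and shaken for 10 min. Lysate was added to caspase-3 reaction buffer containing diluted substrate. The increase in A405 was read over 30 min and expressed relative to untreated controls.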

Caco-2 [17] = assay: Induction of apoptosis in human Caco2 cells at 10 uM by annexin V-FITC/ethidium homodimer III staining-based flow cytometry relative to control; format: functional; how it was run: as §3
Caco-2 [18] = assay: Induction of necrosis in human Caco2 cells at 10 uM by annexin V-FITC/ethidium homodimer III staining-based flow cytometry relative to control; format: functional; how it was run: as §3

IC50 (A549 [1]) | IC50 (HepG2 [2]) | IC50 (MCF7 [3]) | SMILES | IC50 [4] | Activity (MCF7 [5]) | viability at 24 h, 300 µM [6] | viability at 24 h, 200 µM [7] | IC50 (HEK293) | Activity (MCF7 [8]) | viability at 24 h, 10 µM [9] | viability at 24 h, 100 µM [10] | viability at 10 µM [11] | Activity (HepG2 [12]) | Activity (HepG2 [13]) | Activity (A549 [14]) | Activity (A549 [15]) | fold change (FC) (MCF7 [16]) | Activity (Caco-2 [17]) | Activity (Caco-2 [18])
> 100 µM | > 100 µM | > 100 µM | COc1ccc(C2CC(c3ccc(Cl)cc3)=NN2c2ccc(-c3ccccc3)nn2)c(OC)c1 (stereo not drawn) | > 100 µM | – | – | – | – | – | – | – | – | – | – | – | – | – | – | –
83.3 µM | > 100 µM | 100 µM | COc1cc(C2CC(c3ccc(Cl)cc3)=NN2c2ccc(-c3ccccc3)nn2)cc(OC)c1OC (stereo not drawn) | > 100 µM | – | – | – | – | – | – | – | – | – | – | – | – | – | – | –
> 100 µM | 10 µM | 3.75 µM | Fc1ccc(C2CC(c3ccc(Cl)cc3)=NN2c2ccc(-c3ccccc3)nn2)cc1 (stereo not drawn) | > 100 µM | 32.1% | 68.8% | 75.8% | > 300 µM | 1.98% | 85.9% | 82.3% | – | – | – | – | – | – | – | –
> 100 µM | 10 µM | 23.8 µM | c1ccc(C2=NN(c3ccc(-c4ccccc4)nn3)C(c3ccccc3)C2)cc1 (stereo not drawn) | 40.9 µM | – | – | – | – | – | – | – | – | – | – | – | – | – | – | –
89.2 µM | 8.42 µM | 100 µM | Fc1ccc(C2CC(c3ccccc3)=NN2c2ccc(-c3ccccc3)nn2)cc1 (stereo not drawn) | 10 µM | – | 78.6% | 86.3% | > 300 µM | – | 93.7% | 91.9% | 50% | 30.5% | 8.84% | – | – | – | – | –
96.7 µM | 8.75 µM | 10 µM | Clc1ccc(C2=NN(c3ccc(-c4ccccc4)nn3)C(c3ccccc3)C2)cc1 (stereo not drawn) | 100 µM | – | 71.6% | 78.1% | > 300 µM | – | 84% | 81.6% | – | 22.7% | 23.45% | – | – | – | – | –
> 100 µM | 10 µM | 8.8 µM | Clc1ccc(C2=NN(c3ccc(-c4ccccc4)nn3)C(c3ccc(Cl)cc3)C2)cc1 (stereo not drawn) | > 100 µM | 39% | 76.4% | 79.8% | > 300 µM | 0.1% | 85.6% | 81.7% | – | – | – | – | – | – | – | –
100 µM | 6.31 µM | 100 µM | Clc1ccc(C2CC(c3ccccc3)=NN2c2ccc(-c3ccccc3)nn2)cc1 (stereo not drawn) | 100 µM | – | 74% | 88.3% | > 300 µM | – | 96.6% | 91.2% | – | 44.4% | 4.4% | – | – | – | – | –
83.8 µM | 100 µM | 70 µM | COc1cc(C2CC(c3ccccc3)=NN2c2ccc(-c3ccccc3)nn2)cc(OC)c1OC (stereo not drawn) | > 100 µM | – | – | – | – | – | – | – | – | – | – | – | – | – | – | –
> 100 µM | > 100 µM | 100 µM | COc1ccc(C2=NN(c3ccc(-c4ccccc4)nn3)C(c3cc(OC)c(OC)c(OC)c3)C2)cc1 (stereo not drawn) | > 100 µM | – | – | – | – | – | – | – | – | – | – | – | – | – | – | –
> 100 µM | > 100 µM | 100 µM | COc1ccc(C2=NN(c3ccc(-c4ccccc4)nn3)C(c3ccc(OC)cc3)C2)cc1 (stereo not drawn) | > 100 µM | – | – | – | – | – | – | – | – | – | – | – | – | – | – | –
100 µM | > 100 µM | 100 µM | COc1ccc(C2=NN(c3ccc(-c4ccccc4)nn3)C(c3ccc(OC)cc3OC)C2)cc1 (stereo not drawn) | > 100 µM | – | – | – | – | – | – | – | – | – | – | – | – | – | – | –
9.16 µM | 10 µM | 100 µM | FC(F)(F)c1ccc(C2CC(c3ccccc3)=NN2c2ccc(-c3ccccc3)nn2)cc1 (stereo not drawn) | 50 µM | – | 70.8% | 82.3% | > 300 µM | – | 89.8% | 86.2% | – | – | – | 11.11% | 46.6% | – | – | –
> 100 µM | 8.33 µM | 1.67 µM | FC(F)(F)c1ccc(C2CC(c3ccc(Cl)cc3)=NN2c2ccc(-c3ccccc3)nn2)cc1 (stereo not drawn) | 10 µM | 27.2% | 79.1% | 84.6% | > 300 µM | 1.26% | 92.7% | 87.7% | 50% | 24.8% | 4.97% | – | – | 5 | 13.4% | 1.87%
9.56 µM | 100 µM | > 100 µM | COc1ccc(C2CC(c3ccccc3)=NN2c2ccc(-c3ccccc3)nn2)c(OC)c1 (stereo not drawn) | > 100 µM | – | 74.2% | 81.1% | > 300 µM | – | 85.2% | 82.9% | – | – | – | 1.04% | 27% | – | – | –
91.7 µM | > 100 µM | 100 µM | COc1ccc(C2CC(c3ccccc3)=NN2c2ccc(-c3ccccc3)nn2)cc1 (stereo not drawn) | > 100 µM | – | – | – | – | – | – | – | – | – | – | – | – | – | – | –
75.9 µM | > 100 µM | > 100 µM | COc1ccc(C2=NN(c3ccc(-c4ccccc4)nn3)C(c3ccccc3)C2)cc1 (stereo not drawn) | > 100 µM | – | – | – | – | – | – | – | – | – | – | – | – | – | – | –
> 100 µM | 9.16 µM | 20 µM | COc1ccc(C2=NN(c3ccc(-c4ccccc4)nn3)C(c3ccc(F)cc3)C2)cc1 (stereo not drawn) | 18.1 µM | – | – | – | – | – | – | – | – | – | – | – | – | – | – | –
100 µM | > 100 µM | 100 µM | COc1ccc(C2CC(c3ccc(Cl)cc3)=NN2c2ccc(-c3ccccc3)nn2)cc1 (stereo not drawn) | > 100 µM | – | – | – | – | – | – | – | – | – | – | – | – | – | – | –
100 µM | > 100 µM | 58 µM | COc1ccc(C2=NN(c3ccc(-c4ccccc4)nn3)C(c3ccc(Cl)cc3)C2)cc1 (stereo not drawn) | > 100 µM | – | – | – | – | – | – | – | – | – | – | – | – | – | – | –
> 100 µM | > 100 µM | 46.8 µM | COc1ccc(C2=NN(c3ccc(-c4ccccc4)nn3)C(c3ccc(C(F)(F)F)cc3)C2)cc1 (stereo not drawn) | 65 µM | – | – | – | – | – | – | – | – | – | – | – | – | – | – | –
– | – | – | COc1cccc2c1C(=O)c1c(O)c3c(c(O)c1C2=O)C[C@@](O)(C(=O)CO)C[C@@H]3O[C@H]1C[C@H](N)[C@H](O)[C@H](C)O1 [DOXORUBICIN] | 3 µM | – | – | – | – | – | – | – | – | – | – | – | – | – | – | –
